Experimental data taken from ChEMBL document CHEMBL5316310, “Discovery of MK-8189, a Highly Potent and Selective PDE10A Inhibitor for the Treatment of Schizophrenia” (J Med Chem, 2023).
In brackets after ≈: the same amount, converted by molar mass. Activity calls are given as the source filed them. No cut-off for these calls is given here.

Key:
[1] = In vivo receptor occupancy at PDE10A receptor in MK-801-induced psychosis rat model striatum at 0.75 mg/kg, po administered 1 hr prior to MK-801 administration and measured after 90 mins; type: functional; conditions: time 2.5 hrs
How it was run: (§1)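 Rats in the MK-801 locomotor study were dosed orally at 0.25, 0.50 or 0.75 mg/kg. Plasma was taken 2.5 h post dose and drug levels measured. Striatal PDE10A occupancy was derived from plasma concentration using the [3H]MK-8193 ex vivo occupancy relation. n = 8/group; mean (SEM).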

[2] = Selectivity ratio of Ki for N-terminal GST-tagged and C-terminal His-tagged human recombinant PDE7A (122 to 456 residues) expressed in baculovirus-infected Sf9 cells to Ki for human PDE10A2 transfected in human AD293 cells cytosolic fraction
[3] = target: P-gp (ABCB1) (Homo sapiens, UniProt P08183); test: Substrate activity at human P-gp assessed as efflux ratio; type: ADME; conditions: not told
[4] = In vivo receptor occupancy at PDE10A receptor in MK-801-induced psychosis rat model striatum at 0.25 mg/kg, po administered 1 hr prior to MK-801 administration and measured after 90 mins; type: functional; conditions: time 2.5 hrs; how it was run: as §1
[5] = Toxicity in rat assessed as prolactin release; conditions: in vivo
[6] = Toxicity in CHO cells assessed as chromosomal aberration; type: cell-based, Cricetulus griseus; conditions: chinese hamster
[7] = Solubility of compound in FaSSIF; type: physicochemical; conditions: simulated gi fluid
[8] = Selectivity ratio of Ki for N-terminal GST-tagged human recombinant PDE1A expressed in baculovirus-infected Sf9 cells to Ki for human PDE10A2 transfected in human AD293 cells cytosolic fraction
[9] = Plasma clearance in Wistar-Hannover rat at 2 mg/kg, iv by LC-MS/MS analysis; type: ADME, organism-based
How it was run: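 IV bolus in DMSO/PEG400 (1:1). Male Wistar–Hannover rats (n = 3, ~300 g): 2 mg/kg via jugular cannula, sampled 0.03–24 h. Male rhesus (n = 3): 0.5 mg/kg into saphenous or cephalic vein, sampled to 24 h. Plasma (EDTA) analysed by LC-MS/MS after acetonitrile precipitation. Non-compartmental analysis; CL = dose/AUC0-inf; t1/2 from log-linear regression of the terminal phase. Values are means.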

[10] = Inhibition of IKS channel (unknown origin); set-up: species or system Homo sapiens
[11] = Solubility of compound in acidic simulated gastric fluid; type: physicochemical; conditions: simulated gi fluid
[12] = Protein binding in human plasma assessed as unbound fraction; type: ADME, cell-free
[13] = In vivo receptor occupancy at PDE10A receptor in rat striatum at 0.08 mg/kg, po measured after 1 hr; type: functional
How it was run: (§2)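 Striatal PDE10A occupancy in rats given the compound orally during the novel object recognition test. Occupancy was not measured directly but derived from plasma concentration taken 1 h post dose. n = 4/group, reported as mean (SEM).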

[14] = Protein binding in rat plasma; type: ADME, cell-free
[15] = Oral bioavailability in Rhesus monkey at 5 mg/kg by LC-MS/MS analysis; type: ADME, organism-based, Macaca mulatta; conditions: in vivo
How it was run: (§3)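 Oral gavage, 5 mL/kg. Rats (n = 3 male Wistar–Hannover) received 10 mg/kg in acidified 10% Tween 80, pH 2, sampled 0.25–24 h. Rhesus (2 female, 1 male) received 5 mg/kg in 0.5% methylcellulose with 1 mol equiv HCl. Plasma quantified by LC-MS/MS. F was taken from dose-adjusted PO/IV AUC0-inf ratios versus the 2 mg/kg (rat) or 0.5 mg/kg (rhesus) IV legs; values are means of n = 3.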

[16] = Oral bioavailability in Wistar-Hannover rat at 10 mg/kg; type: ADME, organism-based; conditions: in vivo; how it was run: as §3
[17] = In vivo receptor occupancy at PDE10A receptor in rat striatum at 0.16 mg/kg, po measured after 1 hr; type: functional; how it was run: as §2
[18] = system: Rattus norvegicus; test: Cognitive-enhancing activity in rat assessed as improvement in novel object recognition at 0.16 to 0.25 mg/kg, po measured after 1 hr by novel object recognition test; type: functional, organism-based; conditions: dose 0.16-0.25 mg/kg
How it was run: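 Novel object recognition in rats: oral dosing, then discrimination of a novel object from one seen 48 h earlier. Doses 0.08–0.25 mg/kg; donepezil 0.56 mg/kg as positive control. Groups compared with vehicle (p < 0.05). Plasma for exposure taken 1 h post dose, n = 4/group.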

[19] = target: Sodium channel protein type 5 subunit alpha (Homo sapiens, UniProt Q14524); test: Inhibition of Nav1.5 (unknown origin)
Sequence of Sodium channel protein type 5 subunit alpha (Q14524 whole entry): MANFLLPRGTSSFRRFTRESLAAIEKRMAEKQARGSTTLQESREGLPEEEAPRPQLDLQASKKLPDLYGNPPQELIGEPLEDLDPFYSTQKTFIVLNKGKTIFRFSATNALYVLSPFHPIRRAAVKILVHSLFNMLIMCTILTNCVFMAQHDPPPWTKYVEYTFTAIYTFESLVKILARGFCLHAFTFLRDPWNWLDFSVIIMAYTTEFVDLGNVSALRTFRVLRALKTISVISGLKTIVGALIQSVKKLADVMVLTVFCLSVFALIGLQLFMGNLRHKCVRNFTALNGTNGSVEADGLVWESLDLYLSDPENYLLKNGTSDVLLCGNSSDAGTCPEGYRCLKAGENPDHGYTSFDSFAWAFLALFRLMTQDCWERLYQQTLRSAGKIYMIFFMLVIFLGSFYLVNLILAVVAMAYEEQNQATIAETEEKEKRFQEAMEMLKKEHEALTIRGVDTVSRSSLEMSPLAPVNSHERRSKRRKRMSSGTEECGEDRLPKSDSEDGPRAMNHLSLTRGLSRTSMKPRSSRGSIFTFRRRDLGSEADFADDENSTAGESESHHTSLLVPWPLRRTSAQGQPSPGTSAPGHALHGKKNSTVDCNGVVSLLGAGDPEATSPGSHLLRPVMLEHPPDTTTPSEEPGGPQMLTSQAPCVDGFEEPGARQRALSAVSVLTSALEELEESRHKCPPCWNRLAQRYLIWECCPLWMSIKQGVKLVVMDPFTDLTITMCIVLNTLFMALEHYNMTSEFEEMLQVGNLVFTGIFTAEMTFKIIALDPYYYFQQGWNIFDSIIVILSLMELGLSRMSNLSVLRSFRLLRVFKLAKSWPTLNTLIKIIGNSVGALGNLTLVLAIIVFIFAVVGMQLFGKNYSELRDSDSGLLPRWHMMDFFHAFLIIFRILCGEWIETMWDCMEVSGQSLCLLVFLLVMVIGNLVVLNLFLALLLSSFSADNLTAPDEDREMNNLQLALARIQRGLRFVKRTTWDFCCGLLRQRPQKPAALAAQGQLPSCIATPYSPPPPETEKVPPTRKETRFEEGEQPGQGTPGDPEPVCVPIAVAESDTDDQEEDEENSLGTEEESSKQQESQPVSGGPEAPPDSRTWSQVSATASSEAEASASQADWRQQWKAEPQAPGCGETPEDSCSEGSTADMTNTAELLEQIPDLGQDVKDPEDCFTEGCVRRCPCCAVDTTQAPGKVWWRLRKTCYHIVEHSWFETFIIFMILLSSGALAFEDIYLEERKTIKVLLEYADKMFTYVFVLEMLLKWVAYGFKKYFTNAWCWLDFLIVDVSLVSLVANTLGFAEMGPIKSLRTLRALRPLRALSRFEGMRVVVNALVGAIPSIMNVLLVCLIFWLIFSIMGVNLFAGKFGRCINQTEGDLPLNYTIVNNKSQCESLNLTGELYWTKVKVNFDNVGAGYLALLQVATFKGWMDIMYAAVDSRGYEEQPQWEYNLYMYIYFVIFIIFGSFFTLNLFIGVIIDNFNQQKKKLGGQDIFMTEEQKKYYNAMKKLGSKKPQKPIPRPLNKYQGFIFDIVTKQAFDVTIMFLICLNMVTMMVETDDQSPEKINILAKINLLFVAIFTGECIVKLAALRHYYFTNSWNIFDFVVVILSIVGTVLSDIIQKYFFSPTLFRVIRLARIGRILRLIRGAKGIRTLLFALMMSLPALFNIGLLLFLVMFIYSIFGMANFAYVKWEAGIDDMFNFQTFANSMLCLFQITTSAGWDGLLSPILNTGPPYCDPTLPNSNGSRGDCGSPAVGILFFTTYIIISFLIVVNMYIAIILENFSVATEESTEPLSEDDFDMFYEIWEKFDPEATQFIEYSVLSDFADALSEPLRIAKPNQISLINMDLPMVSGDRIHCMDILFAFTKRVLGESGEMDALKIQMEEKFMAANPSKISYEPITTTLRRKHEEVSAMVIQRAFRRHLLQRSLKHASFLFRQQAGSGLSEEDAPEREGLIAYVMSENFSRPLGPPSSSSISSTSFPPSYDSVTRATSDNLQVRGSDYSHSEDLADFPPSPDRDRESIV

[20] = target: cAMP and cAMP-inhibited cGMP 3',5'-cyclic phosphodiesterase 10A (Homo sapiens, UniProt Q9Y233); test: Inhibition of human recombinant full length PDE10A
[21] = Selectivity ratio of Ki for N-terminal GST-tagged full length human recombinant PDE8A1 expressed in baculovirus-infected Sf9 cells to Ki for human PDE10A2 transfected in human AD293 cells cytosolic fraction
[22] = target: Voltage-dependent L-type calcium channel subunit alpha-1C (Homo sapiens, UniProt Q13936); test: Inhibition of Cav1.2 (unknown origin)
Sequence of Voltage-dependent L-type calcium channel subunit alpha-1C (Q13936 whole entry): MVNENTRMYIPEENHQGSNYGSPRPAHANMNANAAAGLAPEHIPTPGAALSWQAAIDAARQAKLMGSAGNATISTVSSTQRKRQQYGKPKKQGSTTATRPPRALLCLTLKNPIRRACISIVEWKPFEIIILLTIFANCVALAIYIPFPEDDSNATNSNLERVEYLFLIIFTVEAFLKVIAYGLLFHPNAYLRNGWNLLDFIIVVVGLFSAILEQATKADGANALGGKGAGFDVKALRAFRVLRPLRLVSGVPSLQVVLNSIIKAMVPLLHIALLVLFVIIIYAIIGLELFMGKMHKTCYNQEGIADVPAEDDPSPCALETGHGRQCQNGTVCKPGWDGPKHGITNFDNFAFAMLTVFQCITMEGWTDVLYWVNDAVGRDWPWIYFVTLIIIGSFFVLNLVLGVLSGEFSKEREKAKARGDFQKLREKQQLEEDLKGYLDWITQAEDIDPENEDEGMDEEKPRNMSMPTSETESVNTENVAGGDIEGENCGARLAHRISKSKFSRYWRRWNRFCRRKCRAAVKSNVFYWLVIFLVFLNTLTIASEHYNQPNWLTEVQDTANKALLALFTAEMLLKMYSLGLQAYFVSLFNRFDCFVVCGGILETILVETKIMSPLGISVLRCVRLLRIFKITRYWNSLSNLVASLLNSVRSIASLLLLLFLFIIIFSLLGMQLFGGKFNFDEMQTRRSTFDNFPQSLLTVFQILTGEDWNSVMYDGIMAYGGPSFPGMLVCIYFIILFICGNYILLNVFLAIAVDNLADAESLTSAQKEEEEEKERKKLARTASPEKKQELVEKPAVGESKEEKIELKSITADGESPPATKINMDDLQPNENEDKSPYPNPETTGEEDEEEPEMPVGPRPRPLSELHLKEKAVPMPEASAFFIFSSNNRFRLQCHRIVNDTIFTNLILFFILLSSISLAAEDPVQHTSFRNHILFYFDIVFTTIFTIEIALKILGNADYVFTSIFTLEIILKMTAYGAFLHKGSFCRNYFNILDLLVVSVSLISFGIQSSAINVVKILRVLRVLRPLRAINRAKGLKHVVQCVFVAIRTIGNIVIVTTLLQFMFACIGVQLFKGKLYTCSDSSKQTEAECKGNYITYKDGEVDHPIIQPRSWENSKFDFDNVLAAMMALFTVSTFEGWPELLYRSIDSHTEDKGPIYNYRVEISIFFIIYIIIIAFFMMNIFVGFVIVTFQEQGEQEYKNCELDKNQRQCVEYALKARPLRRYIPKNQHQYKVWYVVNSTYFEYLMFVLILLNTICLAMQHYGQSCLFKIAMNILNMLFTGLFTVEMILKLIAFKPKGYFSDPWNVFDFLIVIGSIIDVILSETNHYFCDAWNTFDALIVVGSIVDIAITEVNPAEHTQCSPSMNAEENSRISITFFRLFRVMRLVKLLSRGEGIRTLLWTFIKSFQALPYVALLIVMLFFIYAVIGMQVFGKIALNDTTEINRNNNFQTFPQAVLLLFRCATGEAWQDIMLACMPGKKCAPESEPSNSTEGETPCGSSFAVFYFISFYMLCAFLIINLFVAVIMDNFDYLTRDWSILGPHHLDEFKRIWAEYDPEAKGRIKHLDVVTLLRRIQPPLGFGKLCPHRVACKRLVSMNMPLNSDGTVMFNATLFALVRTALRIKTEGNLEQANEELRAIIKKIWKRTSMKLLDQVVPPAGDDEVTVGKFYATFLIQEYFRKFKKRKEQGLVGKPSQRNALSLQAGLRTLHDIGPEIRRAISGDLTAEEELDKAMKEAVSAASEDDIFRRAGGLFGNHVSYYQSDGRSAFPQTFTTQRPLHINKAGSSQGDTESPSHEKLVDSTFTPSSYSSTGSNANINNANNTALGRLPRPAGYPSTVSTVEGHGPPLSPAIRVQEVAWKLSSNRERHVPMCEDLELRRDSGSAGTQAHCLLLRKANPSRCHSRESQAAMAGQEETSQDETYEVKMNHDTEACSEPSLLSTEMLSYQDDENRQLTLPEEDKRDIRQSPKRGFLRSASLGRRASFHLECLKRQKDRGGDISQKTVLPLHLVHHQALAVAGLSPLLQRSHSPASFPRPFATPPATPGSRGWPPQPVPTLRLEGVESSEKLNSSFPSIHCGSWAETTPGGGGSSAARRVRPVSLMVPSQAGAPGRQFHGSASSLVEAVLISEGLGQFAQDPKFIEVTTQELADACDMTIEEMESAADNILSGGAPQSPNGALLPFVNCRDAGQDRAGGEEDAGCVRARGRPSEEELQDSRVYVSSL

[23] = Volume of distribution at steady state in Wistar-Hannover rat at 2 mg/kg, iv by LC-MS/MS analysis; type: ADME, organism-based; conditions: in vivo, read-out: Vdss
How it was run: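 Male Wistar–Hannover rats (~300 g, n = 3) received a 2 mg/kg IV bolus through a jugular vein cannula, dosed from a 5 mg/mL solution in DMSO/PEG400 (1:1). EDTA blood was sampled from pre-dose to 24 h. Plasma was protein-precipitated with acetonitrile and analysed by positive-ion APCI LC-MS/MS. Vdss was calculated non-compartmentally as plasma clearance × mean residence time and reported as the mean.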

[24] = Substrate activity at monkey P-gp assessed as efflux ratio; type: ADME, Macaca mulatta; conditions: rhesus monkey
[25] = target: T1, Nuclear receptor subfamily 1 group I member 2 (Homo sapiens, UniProt O75469); test: Activation of PXR (unknown origin) assessed as CYP3A4 induction; type: ADME
T1 sequence (O75469 whole entry): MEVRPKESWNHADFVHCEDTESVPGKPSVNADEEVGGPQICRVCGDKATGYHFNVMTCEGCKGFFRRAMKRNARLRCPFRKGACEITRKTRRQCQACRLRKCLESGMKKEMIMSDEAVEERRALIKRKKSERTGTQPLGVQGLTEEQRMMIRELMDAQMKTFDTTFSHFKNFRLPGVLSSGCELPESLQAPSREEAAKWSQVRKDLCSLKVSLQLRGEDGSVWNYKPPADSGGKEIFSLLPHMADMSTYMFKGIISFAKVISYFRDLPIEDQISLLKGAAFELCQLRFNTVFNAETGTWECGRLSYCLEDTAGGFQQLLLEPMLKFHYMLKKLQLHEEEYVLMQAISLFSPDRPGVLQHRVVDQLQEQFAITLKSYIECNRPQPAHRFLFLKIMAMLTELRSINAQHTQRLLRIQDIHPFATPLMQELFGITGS

[26] = target: Somatostatin receptor type 2 (Homo sapiens, UniProt P30874); test: Displacement of [125I]somatostatin from human full-length recombinant SSTR2 expressed in CHO-K1 cells by radioligand binding assay; type: cell-based
Sequence of Somatostatin receptor type 2 (P30874 whole entry, the tested form may be a part): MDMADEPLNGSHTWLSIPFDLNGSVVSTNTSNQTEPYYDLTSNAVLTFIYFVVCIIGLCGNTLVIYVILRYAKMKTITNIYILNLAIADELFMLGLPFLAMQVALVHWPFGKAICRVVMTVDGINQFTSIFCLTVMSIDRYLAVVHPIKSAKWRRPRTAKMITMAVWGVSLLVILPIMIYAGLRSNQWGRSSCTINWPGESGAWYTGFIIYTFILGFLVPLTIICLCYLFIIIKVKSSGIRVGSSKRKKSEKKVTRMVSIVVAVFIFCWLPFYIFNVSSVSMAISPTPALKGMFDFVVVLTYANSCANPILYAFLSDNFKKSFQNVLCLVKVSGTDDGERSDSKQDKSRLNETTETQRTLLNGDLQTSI

[27] = Selectivity ratio of Ki for N-terminal His-GST-tagged human recombinant PDE3A(669 to 1141 residues) expressed in baculovirus-infected Sf9 cells to Ki for human PDE10A2 transfected in human AD293 cells cytosolic fraction

Question: What does the source list for Cc1ccc([C@H]2C[C@@H]2COc2cc(NCc3nnc(C)s3)nc(C)n2)nc1 [MK-8189]?
Answer: Occ [1]: 50%; Ratio Ki [2]: > 500000; efflux ratio [3]: < 2; Occ [4]: 25%; Activity [5]: Non-Toxic; Activity [6]: Non-Toxic; solubility [7]: 170 µg/mL (≈ 0.444 mM); Ratio Ki [8]: > 500000; clearance [9]: 21.3 mL/min/kg; IC50 [10]: > 30 µM; solubility [11]: 5000 µg/mL (≈ 13.1 mM); Fu [12]: 4%; Occ [13]: 24%; PPB [14]: 91.8%; F [15]: 41%; F [16]: 46%; Occ [17]: 29%; Activity [18]: Active; IC50 [19]: > 30 µM; IC50 [20]: 0.0016 µM; Ratio Ki [21]: > 500000; IC50 [22]: > 30 µM; Vd [23]: 0.93 L/kg; Ratio [24]: < 2; EC50 [25]: > 30 µM; IC50 [26]: 2.8 µM; Ratio Ki [27]: > 500000
